The IC50 is the concentration at which inhibition is half-maximal.

SMILES strings stand for the structures. The source made the active and inactive calls. No cut-off for these calls is given here.

Test [1] concerns the target BDNF/NT-3 growth factors receptor (Homo sapiens) (UniProt Q16620). In words: Inhibition of TRKB (unknown origin) at 1 uM by KINOMEscanning assay relative to control; values are per cent of control.
In test [2] the target is Calcium/calmodulin-dependent protein kinase type 1 (Homo sapiens) (UniProt Q14012). Description: Inhibition of CAMK1 (unknown origin) at 1 uM by KINOMEscanning assay relative to control; values are per cent of control.
For test [3], the target named is T1, Mast/stem cell growth factor receptor Kit (Homo sapiens, UniProt P10721). The following applies: 5 uM.
T1 sequence (P10721 whole entry): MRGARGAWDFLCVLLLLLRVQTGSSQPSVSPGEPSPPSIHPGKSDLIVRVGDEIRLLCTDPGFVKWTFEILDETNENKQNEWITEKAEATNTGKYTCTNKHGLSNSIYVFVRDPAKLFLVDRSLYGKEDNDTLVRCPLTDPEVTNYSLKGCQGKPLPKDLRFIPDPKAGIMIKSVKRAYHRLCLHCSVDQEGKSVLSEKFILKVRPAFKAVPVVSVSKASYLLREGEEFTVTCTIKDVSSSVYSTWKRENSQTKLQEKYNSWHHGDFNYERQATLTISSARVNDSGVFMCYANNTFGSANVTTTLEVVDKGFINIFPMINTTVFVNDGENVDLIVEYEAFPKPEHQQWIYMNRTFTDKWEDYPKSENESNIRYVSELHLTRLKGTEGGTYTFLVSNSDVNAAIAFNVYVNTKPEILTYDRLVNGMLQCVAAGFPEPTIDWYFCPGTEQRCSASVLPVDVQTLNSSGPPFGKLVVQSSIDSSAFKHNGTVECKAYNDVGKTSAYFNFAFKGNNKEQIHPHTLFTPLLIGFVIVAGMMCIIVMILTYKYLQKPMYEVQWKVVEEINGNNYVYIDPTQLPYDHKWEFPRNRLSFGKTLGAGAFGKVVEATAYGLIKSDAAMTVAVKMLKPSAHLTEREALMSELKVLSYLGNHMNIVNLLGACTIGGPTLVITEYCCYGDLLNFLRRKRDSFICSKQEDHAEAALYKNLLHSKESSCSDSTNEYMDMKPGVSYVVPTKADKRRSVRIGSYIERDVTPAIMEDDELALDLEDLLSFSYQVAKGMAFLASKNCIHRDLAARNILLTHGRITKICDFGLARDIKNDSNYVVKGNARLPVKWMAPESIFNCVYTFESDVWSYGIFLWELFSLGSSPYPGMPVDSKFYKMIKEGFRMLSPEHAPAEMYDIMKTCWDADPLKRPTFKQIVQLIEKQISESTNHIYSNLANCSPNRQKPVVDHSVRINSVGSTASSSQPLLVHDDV
In test [4] the target is Mitogen-activated protein kinase 3 (Homo sapiens) (UniProt P27361). Description: Inhibition of ERK1 (unknown origin) at 1 uM by KINOMEscanning assay relative to control; values are per cent of control.
Chain of Mitogen-activated protein kinase 3 (Homo sapiens) (P27361 whole entry): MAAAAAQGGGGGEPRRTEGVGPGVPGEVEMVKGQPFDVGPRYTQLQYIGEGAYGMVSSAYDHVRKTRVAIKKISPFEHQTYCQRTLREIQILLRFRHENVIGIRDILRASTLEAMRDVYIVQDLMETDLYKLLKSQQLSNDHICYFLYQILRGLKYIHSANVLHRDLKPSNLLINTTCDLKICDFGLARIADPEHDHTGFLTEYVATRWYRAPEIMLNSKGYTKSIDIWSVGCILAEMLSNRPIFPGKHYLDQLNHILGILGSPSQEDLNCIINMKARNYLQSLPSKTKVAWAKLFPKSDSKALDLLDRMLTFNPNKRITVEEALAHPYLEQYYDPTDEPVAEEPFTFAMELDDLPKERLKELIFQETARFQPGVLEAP
Test [5] deals with 5'-AMP-activated protein kinase catalytic subunit alpha-2 (Homo sapiens) (UniProt P54646). Description: Inhibition of AMPKalpha 2 (unknown origin) at 1 uM by KINOMEscanning assay relative to control; values are per cent of control.
Chain of 5'-AMP-activated protein kinase catalytic subunit alpha-2 (Homo sapiens) (P54646 whole entry, looked up): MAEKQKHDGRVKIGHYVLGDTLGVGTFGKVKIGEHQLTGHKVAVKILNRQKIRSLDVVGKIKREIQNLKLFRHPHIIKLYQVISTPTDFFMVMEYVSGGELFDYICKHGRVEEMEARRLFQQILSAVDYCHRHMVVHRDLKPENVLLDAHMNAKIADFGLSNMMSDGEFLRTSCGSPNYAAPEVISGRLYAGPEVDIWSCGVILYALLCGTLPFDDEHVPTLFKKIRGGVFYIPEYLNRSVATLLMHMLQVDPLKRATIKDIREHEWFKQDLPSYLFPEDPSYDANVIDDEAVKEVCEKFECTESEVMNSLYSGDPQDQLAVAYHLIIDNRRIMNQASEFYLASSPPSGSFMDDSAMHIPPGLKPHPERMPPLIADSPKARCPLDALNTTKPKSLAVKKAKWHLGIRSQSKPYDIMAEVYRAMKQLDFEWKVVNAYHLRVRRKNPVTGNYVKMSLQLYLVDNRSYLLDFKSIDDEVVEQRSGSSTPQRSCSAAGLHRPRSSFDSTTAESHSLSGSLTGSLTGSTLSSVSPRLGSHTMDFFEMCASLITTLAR
In test [6] the test system is Mast/stem cell growth factor receptor Kit (Homo sapiens), P10721 [D816V]. In words: Inhibition of c-KIT D816V mutant (unknown origin) at 1 uM by KINOMEscanning assay relative to control; values are per cent of control.
Chain of Mast/stem cell growth factor receptor Kit (Homo sapiens), P10721 [D816V] (P10721 whole entry D816V): as the sequence (P10721 whole entry) above, with D816V counted along it
Test [7] has as its target RAC-alpha serine/threonine-protein kinase (Homo sapiens) (UniProt P31749). Description: Inhibition of AKT1 (unknown origin) at 1 uM by KINOMEscanning assay relative to control; values are per cent of control.
The target in test [8] is Serine/threonine-protein kinase PLK1 (Homo sapiens) (UniProt P53350). In words: Inhibition of PLK1 (unknown origin) at 1 uM by KINOMEscanning assay relative to control; values are per cent of control.
Chain of Serine/threonine-protein kinase PLK1 (Homo sapiens) (P53350 whole entry): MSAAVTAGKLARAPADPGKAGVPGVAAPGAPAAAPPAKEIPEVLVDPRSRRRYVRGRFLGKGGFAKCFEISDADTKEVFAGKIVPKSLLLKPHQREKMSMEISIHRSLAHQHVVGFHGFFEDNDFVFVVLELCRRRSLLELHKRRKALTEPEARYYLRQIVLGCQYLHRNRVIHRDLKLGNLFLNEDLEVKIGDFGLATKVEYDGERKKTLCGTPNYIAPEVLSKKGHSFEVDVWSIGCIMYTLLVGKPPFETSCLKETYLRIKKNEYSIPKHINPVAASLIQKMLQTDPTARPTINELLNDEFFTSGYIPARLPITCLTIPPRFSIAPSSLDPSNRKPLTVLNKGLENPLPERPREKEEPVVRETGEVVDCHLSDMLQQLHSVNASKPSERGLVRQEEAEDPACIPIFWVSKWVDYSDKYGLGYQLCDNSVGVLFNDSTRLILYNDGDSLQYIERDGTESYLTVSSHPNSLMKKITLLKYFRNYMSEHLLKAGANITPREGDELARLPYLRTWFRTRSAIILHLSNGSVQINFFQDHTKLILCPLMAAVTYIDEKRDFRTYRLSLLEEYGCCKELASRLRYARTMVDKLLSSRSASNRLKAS
In test [9] the target is Cyclin-dependent kinase 9 (Homo sapiens) (UniProt P50750). Description: Inhibition of CDK9 (unknown origin) at 1 uM by KINOMEscanning assay relative to control; values are per cent of control.
Chain of Cyclin-dependent kinase 9 (Homo sapiens) (P50750 whole entry): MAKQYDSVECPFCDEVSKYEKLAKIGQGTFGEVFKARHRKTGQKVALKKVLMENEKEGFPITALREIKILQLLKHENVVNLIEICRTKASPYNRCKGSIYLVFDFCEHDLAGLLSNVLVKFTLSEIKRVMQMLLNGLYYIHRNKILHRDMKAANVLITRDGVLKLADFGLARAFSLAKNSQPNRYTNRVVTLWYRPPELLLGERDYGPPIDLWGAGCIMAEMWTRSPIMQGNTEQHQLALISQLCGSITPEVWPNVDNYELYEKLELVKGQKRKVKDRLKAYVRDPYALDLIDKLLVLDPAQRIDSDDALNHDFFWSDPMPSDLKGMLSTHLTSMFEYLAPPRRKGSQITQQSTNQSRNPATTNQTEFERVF
Test [10] has as its target T1, Mast/stem cell growth factor receptor Kit. Description: Inhibition of c-KIT (unknown origin) at 1 uM by KINOMEscanning/auto inhibition assay; values are per cent of control.
Test [11] concerns the target Vascular endothelial growth factor receptor 1 (Homo sapiens) (UniProt P17948). Description: Inhibition of FLT1 (unknown origin) at 1 uM by KINOMEscanning assay relative to control; values are per cent of control.
For test [12], the target named is Dual specificity mitogen-activated protein kinase kinase 1 (Homo sapiens) (UniProt Q02750). Description: Inhibition of MEK1 (unknown origin) at 1 uM by KINOMEscanning assay relative to control; values are per cent of control.
For test [13], the target named is Aurora kinase B (Homo sapiens) (UniProt Q96GD4). Description: Inhibition of AURKB (unknown origin) at 1 uM by KINOMEscanning assay relative to control; values are per cent of control.
Chain of Aurora kinase B (Homo sapiens) (Q96GD4 whole entry): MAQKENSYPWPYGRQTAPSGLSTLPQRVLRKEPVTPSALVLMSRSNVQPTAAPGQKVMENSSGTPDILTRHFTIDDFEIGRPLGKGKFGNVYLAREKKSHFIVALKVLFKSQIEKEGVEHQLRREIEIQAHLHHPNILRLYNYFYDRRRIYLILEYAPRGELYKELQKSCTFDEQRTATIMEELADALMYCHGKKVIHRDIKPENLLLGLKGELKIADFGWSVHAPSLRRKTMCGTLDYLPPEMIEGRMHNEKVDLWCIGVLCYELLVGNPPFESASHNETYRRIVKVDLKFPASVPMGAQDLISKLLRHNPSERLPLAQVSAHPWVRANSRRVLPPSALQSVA
Test [14] has as its target Rho-associated protein kinase 1 (Homo sapiens) (UniProt Q13464). Description: Inhibition of ROCK1 (unknown origin) at 1 uM by KINOMEscanning assay relative to control; values are per cent of control.
Test [15] addresses Platelet-derived growth factor receptor alpha (Homo sapiens) (UniProt P16234). In words: Inhibition of PDGFRalpha (unknown origin) at 1 uM by KINOMEscanning assay relative to control; values are per cent of control.
In test [16] the target is Focal adhesion kinase 1 (Homo sapiens) (UniProt Q05397). Description: Inhibition of FAK (unknown origin) at 1 uM by KINOMEscanning assay relative to control; values are per cent of control.
Chain of Focal adhesion kinase 1 (Homo sapiens) (Q05397 2-1052 limits assumed): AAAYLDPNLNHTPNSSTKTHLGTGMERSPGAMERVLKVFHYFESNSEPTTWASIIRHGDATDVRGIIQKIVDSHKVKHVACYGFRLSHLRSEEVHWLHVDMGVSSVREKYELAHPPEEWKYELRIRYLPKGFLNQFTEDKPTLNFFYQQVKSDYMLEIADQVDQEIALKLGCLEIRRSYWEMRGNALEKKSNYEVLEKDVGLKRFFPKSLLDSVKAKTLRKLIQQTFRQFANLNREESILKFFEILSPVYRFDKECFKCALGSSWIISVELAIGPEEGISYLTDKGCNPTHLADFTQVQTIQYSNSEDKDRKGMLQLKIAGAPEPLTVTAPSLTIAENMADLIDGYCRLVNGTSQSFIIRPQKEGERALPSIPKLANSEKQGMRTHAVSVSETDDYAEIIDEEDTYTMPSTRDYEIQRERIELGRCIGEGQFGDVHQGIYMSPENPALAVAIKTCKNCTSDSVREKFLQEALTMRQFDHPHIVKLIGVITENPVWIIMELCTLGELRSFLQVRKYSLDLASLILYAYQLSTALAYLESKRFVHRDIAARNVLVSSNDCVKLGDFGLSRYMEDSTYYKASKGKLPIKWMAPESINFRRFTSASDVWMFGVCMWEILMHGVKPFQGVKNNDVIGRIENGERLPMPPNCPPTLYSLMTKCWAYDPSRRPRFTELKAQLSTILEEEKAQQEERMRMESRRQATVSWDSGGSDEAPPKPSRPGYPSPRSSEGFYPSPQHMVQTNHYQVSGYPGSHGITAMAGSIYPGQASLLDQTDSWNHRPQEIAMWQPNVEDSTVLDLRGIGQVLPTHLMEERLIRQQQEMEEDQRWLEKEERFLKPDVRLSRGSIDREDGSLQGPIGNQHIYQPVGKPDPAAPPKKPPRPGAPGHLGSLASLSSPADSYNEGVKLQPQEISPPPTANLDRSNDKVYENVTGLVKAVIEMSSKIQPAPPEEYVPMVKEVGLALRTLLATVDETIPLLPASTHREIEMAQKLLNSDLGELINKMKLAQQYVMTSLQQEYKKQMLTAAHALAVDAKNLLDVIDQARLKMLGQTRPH
The nature of test [17]: Antiproliferative activity against human HMC-1.2 cells carrying V560G, D816V mutant assessed as cell growth inhibition by MTT assay. It is filed as functional, cell-based. In a few lines: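 Cell viability by MTT assay in imatinib-resistant HMC-1.2 human mast cells (V560G, D816V), 48 h exposure across a range of concentrations.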
For orientation: Tetrazolium dyes change colour on reduction, which living cells bring about.

Test [18] has as its target T2, Inhibitor of nuclear factor kappa-B kinase subunit alpha (Homo sapiens) (UniProt O15111).
T2 sequence (whole entry): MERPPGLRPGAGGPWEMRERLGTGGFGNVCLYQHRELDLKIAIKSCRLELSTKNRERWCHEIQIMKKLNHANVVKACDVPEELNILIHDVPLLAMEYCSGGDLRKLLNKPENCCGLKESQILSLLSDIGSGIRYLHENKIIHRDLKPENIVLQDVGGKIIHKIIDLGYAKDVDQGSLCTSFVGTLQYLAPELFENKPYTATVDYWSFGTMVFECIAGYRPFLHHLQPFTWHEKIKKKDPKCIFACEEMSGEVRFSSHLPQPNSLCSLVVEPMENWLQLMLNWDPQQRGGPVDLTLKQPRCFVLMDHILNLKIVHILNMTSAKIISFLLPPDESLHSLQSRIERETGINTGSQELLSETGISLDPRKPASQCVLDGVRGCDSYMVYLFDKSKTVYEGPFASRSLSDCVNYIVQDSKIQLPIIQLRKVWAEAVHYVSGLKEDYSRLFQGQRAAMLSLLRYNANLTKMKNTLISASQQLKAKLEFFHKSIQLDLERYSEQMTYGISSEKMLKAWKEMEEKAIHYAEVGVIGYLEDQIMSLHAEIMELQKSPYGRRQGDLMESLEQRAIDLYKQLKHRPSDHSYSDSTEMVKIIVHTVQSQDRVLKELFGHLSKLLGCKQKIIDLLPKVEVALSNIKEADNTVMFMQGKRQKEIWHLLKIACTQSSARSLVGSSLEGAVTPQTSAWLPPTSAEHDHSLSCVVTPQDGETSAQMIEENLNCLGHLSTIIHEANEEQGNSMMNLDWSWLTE
Description: Inhibition of IKKalpha (unknown origin) at 1 uM by KINOMEscanning assay relative to control; values are per cent of control.

Chain of RAC-alpha serine/threonine-protein kinase (Homo sapiens) (P31749 whole entry): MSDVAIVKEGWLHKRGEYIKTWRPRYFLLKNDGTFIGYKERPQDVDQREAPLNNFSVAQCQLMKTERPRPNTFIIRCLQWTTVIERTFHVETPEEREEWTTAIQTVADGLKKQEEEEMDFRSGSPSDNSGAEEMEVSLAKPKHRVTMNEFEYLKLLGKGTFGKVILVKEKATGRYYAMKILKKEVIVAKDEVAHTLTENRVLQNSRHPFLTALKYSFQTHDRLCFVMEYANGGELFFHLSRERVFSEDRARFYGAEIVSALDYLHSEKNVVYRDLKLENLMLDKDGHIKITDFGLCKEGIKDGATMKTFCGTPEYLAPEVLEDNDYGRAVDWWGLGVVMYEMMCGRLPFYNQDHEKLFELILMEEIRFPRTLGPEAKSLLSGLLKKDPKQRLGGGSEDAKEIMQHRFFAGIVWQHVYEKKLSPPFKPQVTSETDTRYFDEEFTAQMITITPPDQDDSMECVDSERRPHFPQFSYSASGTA

Turning to `COc1cc(-c2c[nH]c3ncc(-c4cccc(N)c4)cc23)cc(OC)c1OC`, the residual activity came to 68% in test [1]; 53% in [2]; 23% in [4]; 77% in test [5]; 2.1% in test [6]; 87% in test [7]. Moreover, the residual activity was 100% in [8]; 83% in test [9]; 53% in test [10]; 36% in [11]; 85% in test [12]; 31% in [13]. The residual activity was 94% in [14], 65% in [15], 92% in test [16] and 46% in [18]. In addition, in test [3], the inhibition result was “Active”. For the same compound, the half-maximal inhibitory concentration (IC50) in test [17] stood at 810 nM.
For the compound `COc1ccc(-c2c[nH]c3ncc(-c4cc(OC)c(OC)c(OC)c4)cc23)cc1OC`, the residual activity in test [1] came out at 45%; in test [2] it was 61%; in [4], 88%; in [5], 86%; in [6] it was 0%; in test [7], 98%. The residual activity in test [8] was determined as 99%; in test [9] it was 100%; in [10] it was 42%; in test [11] it was 75%; in test [12], 78%; in test [13] it was 92%. The residual activity was found to be 66% in test [14], 59% in test [15], 92% in test [16] and 70% in test [18]. Besides, the inhibition result in [3] was “Active”. For the same compound, the IC50 in test [17] worked out at 910 nM.
Take `COc1ccc(-c2c[nH]c3ncc(-c4ccc(C(=O)N5CCOCC5)c(N)c4)cc23)cc1OC`: the residual activity in test [1] was found to be 17%; in [2] it was 62%; in test [4], 100%; in test [5] it was 82%; in test [6], 1.4%; in test [7], 100%. In addition, the residual activity in [8] is 84%; in [9], 100%; in test [10] it was 76%; in [11] it was 56%; in test [12], 59%; in test [13] it was 44%. Also, the residual activity in test [14] came out at 16%; in test [15], 36%; in test [16], 88%; in test [18], 2.2%. The IC50 in test [17] was found to be 2010 nM.
Regarding `COc1ccc(-c2cnc3[nH]cc(-c4ccc(OC)c(OC)c4)c3c2)cc1OC`, the residual activity turned out to be 36% in [1]; 63% in [2]; 93% in [4]; 81% in [5]; 0% in [6]; 100% in test [7]. The residual activity in test [8] was determined as 98%; in test [9], 100%; in test [10], 48%; in test [11] it was 81%; in test [12] it was 74%; in [13] it was 82%. In addition, the residual activity came to 33% in [14], 16% in test [15], 88% in test [16] and 10% in test [18]. The inhibition entry in test [3] is “Active”. Moreover, the IC50 in [17] was 760 nM.
Regarding `COc1ccc(-c2cnc3[nH]cc(-c4ccc(OC)c(OC)c4)c3c2)cc1N`, the residual activity in test [1] is 16%; in test [2], 71%; in test [4], 88%; in test [5], 87%; in test [6] it was 0%; in test [7], 92%. The residual activity in [8] is 84%; in test [9], 100%; in test [10] it was 65%; in [11] it was 43%; in [12], 76%; in test [13] it was 85%. Further, the residual activity in test [14] is 16%; in test [15], 21%; in [16], 93%; in [18], 26%. Besides, the inhibition entry in test [3] is “Active”. For the same compound, the IC50 in [17] turned out to be 870 nM.

The values are drawn from ChEMBL document CHEMBL3352338, “Development and biological evaluation of potent and selective c-KIT(D816V) inhibitors” (J Med Chem, 2014).
